Experimental data as given in ChEMBL document CHEMBL1142488, “Synthesis of N-substituted 5-[2-(N-alkylamino)ethyl]dibenzo[c,h][1,6]naphthyridines as novel topoisomerase I-targeting antitumor agents” (Bioorg Med Chem, 2008).

Key:
[1] = Cytotoxicity against human RPMI8402 cells after MTT assay; assay type: functional, cell-based; details: RPMI 8402
Summary of the method: (§1)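 Suspension cultures at 37 °C, 5% CO2, in RPMI with 10% heat-inactivated FBS, 2 mM L-glutamine, penicillin and streptomycin. Continuous 4-day exposure to a range of drug concentrations, then MTT read-out to give IC50. Drug-free control included. At least two runs, six replicate wells each.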

[2] = target: T1, DNA topoisomerase 1 (Homo sapiens) (UniProt P11387); assay: Inhibition of human topoisomerase 1 mediated DNA cleavage assessed as effective drug concentration causing 10% YepG plasmid cleavage relative to camptothecin; details: in the assay text read “relative to topotecan” for “relative to camptothecin”
T1 sequence (whole entry): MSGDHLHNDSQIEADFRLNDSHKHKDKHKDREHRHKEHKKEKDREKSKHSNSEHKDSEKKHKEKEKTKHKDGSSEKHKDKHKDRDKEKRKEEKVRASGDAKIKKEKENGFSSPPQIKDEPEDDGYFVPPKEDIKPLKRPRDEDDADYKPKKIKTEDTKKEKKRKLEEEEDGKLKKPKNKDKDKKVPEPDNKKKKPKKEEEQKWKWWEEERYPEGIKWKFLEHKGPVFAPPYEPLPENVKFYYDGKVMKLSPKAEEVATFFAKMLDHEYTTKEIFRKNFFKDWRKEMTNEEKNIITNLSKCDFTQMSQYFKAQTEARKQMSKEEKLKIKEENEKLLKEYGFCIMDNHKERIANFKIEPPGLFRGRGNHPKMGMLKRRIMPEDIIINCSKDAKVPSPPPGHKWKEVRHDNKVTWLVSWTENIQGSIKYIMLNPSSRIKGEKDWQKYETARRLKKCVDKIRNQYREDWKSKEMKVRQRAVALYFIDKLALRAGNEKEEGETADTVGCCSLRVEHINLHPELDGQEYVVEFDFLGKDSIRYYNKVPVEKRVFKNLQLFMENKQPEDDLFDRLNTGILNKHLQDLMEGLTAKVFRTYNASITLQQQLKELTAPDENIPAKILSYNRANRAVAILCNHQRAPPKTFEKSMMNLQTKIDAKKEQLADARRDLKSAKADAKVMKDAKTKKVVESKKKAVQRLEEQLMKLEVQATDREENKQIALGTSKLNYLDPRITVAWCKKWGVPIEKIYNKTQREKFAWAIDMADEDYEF
Summary of the method: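 Stopped with SDS and proteinase K, 1 h at 37 °C. Alkali-denatured with NaOH/EDTA/sucrose/bromophenol blue, then run on neutral agarose gel.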

[3] = Cytotoxicity against camptothecin-resistant human CPT-K5 cells after MTT assay; assay type: functional, cell-based; summary of the method: as §1
[4] = system: MDA-MB-435 (Homo sapiens); assay: Antitumor activity against human MDA-MB-435 cells xenografted in NCR/NU NU mouse assessed as tumor volume measured on day 35 initially dosed at 1.5 mg/kg, ip qd x 3/5 days schedule; details: route intraperitoneal
[5] = system: MDA-MB-435 (Homo sapiens); assay: Antitumor activity against human MDA-MB-435 cells xenografted in NCR/NU NU mouse assessed as tumor volume measured on day 42 initially dosed at 1.5 mg/kg, ip qd x 3/5 days schedule; details: route intraperitoneal
[6] = system: MDA-MB-435 (Homo sapiens); assay: Antitumor activity against human MDA-MB-435 cells xenografted in NCR/NU NU mouse assessed as tumor volume measured on day 28 initially dosed at 1.5 mg/kg, ip qd x 3/5 days schedule; details: route intraperitoneal
[7] = system: MDA-MB-435 (Homo sapiens); assay: Antitumor activity against human MDA-MB-435 cells xenografted in NCR/NU NU mouse assessed as tumor volume measured on day 49 initially dosed at 1.5 mg/kg, ip qd x 3/5 days schedule; details: route intraperitoneal
[8] = system: MDA-MB-435 (Homo sapiens); assay: Antitumor activity against human MDA-MB-435 cells xenografted in NCR/NU NU mouse assessed as tumor volume measured on day 21 initially dosed at 1.5 mg/kg, ip qd x 3/5 days schedule; details: route intraperitoneal
[9] = Cytotoxicity against multidrug resistant human KBV-1 cells overexpressing MDR1 after MTT assay; assay type: functional, cell-based; details: KB-V1
Summary of the method: (§2)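 IC50 after continuous 4-day exposure to varying drug concentrations, with MTT read at the end of day 4. A drug-free control was included. At least two runs, each in six replicate wells.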

[10] = Cytotoxicity against multidrug resistant human KBH5.0 cells overexpressing BCRP after MTT assay; assay type: functional, cell-based; details: KBH5.0 cell; summary of the method: as §2
[11] = system: MDA-MB-435 (Homo sapiens); assay: Antitumor activity against human MDA-MB-435 cells xenografted in NCR/NU NU mouse assessed as tumor volume measured on day 14 initially dosed at 1.5 mg/kg, ip qd x 3/5 days schedule; details: route intraperitoneal
MDA-MB-435 (human) [12] = assay: Antitumor activity against human MDA-MB-435 cells xenografted in NCR/NU NU mouse assessed as tumor volume measured on day 7 initially dosed at 1.5 mg/kg, ip qd x 3/5 days schedule; details: route intraperitoneal
[13] = Cytotoxicity against camptothecin-resistant and TOP1 deficient mouse P388/CPT45 cells after MTT assay; assay type: functional, cell-based; details: P388CPT45; summary of the method: as §1
[14] = Cytotoxicity against human KB3-1 cells after MTT assay; assay type: functional, cell-based; details: KB 3-1; summary of the method: as §2
MDA-MB-435 (human) [15] = assay: Antitumor activity against human MDA-MB-435 cells xenografted in NCR/NU NU mouse assessed as tumor volume measured on day 21 initially dosed at 5 mg/kg, ip qd x 5/week for 1 week and dose schedule adjusted to achieve total dose of 301 mg/kg
MDA-MB-435 (human) [16] = assay: Antitumor activity against human MDA-MB-435 cells xenografted in NCR/NU NU mouse assessed as tumor volume measured on day 49 initially dosed at 5 mg/kg, ip qd x 5/week for 1 week and dose schedule adjusted to achieve total dose of 301 mg/kg
MDA-MB-435 (human) [17] = assay: Antitumor activity against human MDA-MB-435 cells xenografted in NCR/NU NU mouse assessed as tumor volume measured on day 7 initially dosed at 5 mg/kg, ip qd x 5/week for 1 week and dose schedule adjusted to achieve total dose of 301 mg/kg
MDA-MB-435 (human) [18] = assay: Antitumor activity against human MDA-MB-435 cells xenografted in NCR/NU NU mouse assessed as tumor volume measured on day 42 initially dosed at 5 mg/kg, ip qd x 5/week for 1 week and dose schedule adjusted to achieve total dose of 301 mg/kg
MDA-MB-435 (human) [19] = assay: Antitumor activity against human MDA-MB-435 cells xenografted in NCR/NU NU mouse assessed as tumor volume measured on day 28 initially dosed at 5 mg/kg, ip qd x 5/week for 1 week and dose schedule adjusted to achieve total dose of 301 mg/kg
MDA-MB-435 (human) [20] = assay: Antitumor activity against human MDA-MB-435 cells xenografted in NCR/NU NU mouse assessed as tumor volume measured on day 35 initially dosed at 5 mg/kg, ip qd x 5/week for 1 week and dose schedule adjusted to achieve total dose of 301 mg/kg
P388 = assay: Cytotoxicity against mouse P388 cells after MTT assay; assay type: functional, cell-based; summary of the method: as §1
MDA-MB-435 (human) [21] = assay: Antitumor activity against human MDA-MB-435 cells xenografted in NCR/NU NU mouse assessed as tumor volume measured on day 14 initially dosed at 5 mg/kg, ip qd x 5/week for 1 week and dose schedule adjusted to achieve total dose of 301 mg/kg
MDA-MB-435 (human) [22] = assay: Antitumor activity against human MDA-MB-435 cells xenografted in NCR/NU NU mouse assessed as tumor volume measured on day 28 initially dosed at 5 mg/kg, ip qd x 5/week for 1 week and was gradually increased to 7 mg/kg x 5/week schedule
MDA-MB-435 (human) [23] = assay: Antitumor activity against human MDA-MB-435 cells xenografted in NCR/NU NU mouse assessed as tumor volume measured on day 7 initially dosed at 5 mg/kg, ip qd x 5/week for 1 week and was gradually increased to 7 mg/kg x 5/week schedule
MDA-MB-435 (human) [24] = assay: Antitumor activity against human MDA-MB-435 cells xenografted in NCR/NU NU mouse assessed as tumor volume measured on day 35 initially dosed at 5 mg/kg, ip qd x 5/week for 1 week and was gradually increased to 7 mg/kg x 5/week schedule
MDA-MB-435 (human) [25] = assay: Antitumor activity against human MDA-MB-435 cells xenografted in NCR/NU NU mouse assessed as tumor volume measured on day 21 initially dosed at 5 mg/kg, ip qd x 5/week for 1 week and was gradually increased to 7 mg/kg x 5/week schedule
MDA-MB-435 (human) [26] = assay: Antitumor activity against human MDA-MB-435 cells xenografted in NCR/NU NU mouse assessed as tumor volume measured on day 42 initially dosed at 5 mg/kg, ip qd x 5/week for 1 week and was gradually increased to 7 mg/kg x 5/week schedule
MDA-MB-435 (human) [27] = assay: Antitumor activity against human MDA-MB-435 cells xenografted in NCR/NU NU mouse assessed as tumor volume measured on day 14 initially dosed at 5 mg/kg, ip qd x 5/week for 1 week and was gradually increased to 7 mg/kg x 5/week schedule
MDA-MB-435 (human) [28] = assay: Antitumor activity against human MDA-MB-435 cells xenografted in NCR/NU NU mouse assessed as tumor volume measured on day 49 initially dosed at 5 mg/kg, ip qd x 5/week for 1 week and was gradually increased to 7 mg/kg x 5/week schedule

| SMILES | IC50 [1] [nM] | Activity [2] | IC50 [3] [µM] | IC50 [9] [nM] | IC50 [10] [nM] | IC50 [13] [nM] | IC50 [14] [nM] | IC50 (P388) [nM] | also measured |
| --- | --- | --- | --- | --- | --- | --- | --- | --- | --- |
| COc1cc2c(=O)n(CCN(C)C)c3c4cc5c(cc4ncc3c2cc1OC)OCO5 | 2 | 0.3 | 0.9 | 5 | 6 | 230 | 5 | – | Activity [4]: 175 mm³; Activity [5]: 189 mm³; Activity [6]: 158 mm³; Activity [7]: 242 mm3; Activity [8]: 145 mm³; Activity [11]: 123 mm³; Activity (MDA-MB-435 (human) [12]): 120 mm3 |
| COc1cc2c(=O)n(CCN(C)CC(N)=O)c3c4cc5c(cc4ncc3c2cc1OC)OCO5 | 3 | 0.3 | 3.5 | – | 320 | 390 | 10 | 9 | Activity (MDA-MB-435 (human) [15]): 230 mm3; Activity (MDA-MB-435 (human) [16]): 527 mm3; Activity (MDA-MB-435 (human) [17]): 147 mm3; Activity (MDA-MB-435 (human) [18]): 434 mm3; Activity (MDA-MB-435 (human) [19]): 319 mm3; Activity (MDA-MB-435 (human) [20]): 344 mm3; Activity (MDA-MB-435 (human) [21]): 178 mm3 |
| C#CCN(C)CCn1c(=O)c2cc(OC)c(OC)cc2c2cnc3cc4c(cc3c21)OCO4 | 8 | 0.1 | 4.5 | 70 | 34 | 400 | – | 20 | Activity (MDA-MB-435 (human) [22]): 284 mm3; Activity (MDA-MB-435 (human) [23]): 144 mm3; Activity (MDA-MB-435 (human) [24]): 317 mm3; Activity (MDA-MB-435 (human) [25]): 218 mm3; Activity (MDA-MB-435 (human) [26]): 358 mm3; Activity (MDA-MB-435 (human) [27]): 167 mm3; Activity (MDA-MB-435 (human) [28]): 433 mm3 |
